# This is a sample that favours compounds with a hit; in the whole collection about 1.5% have one here.
# procasp3 activ = activates human procaspase-3; P42574; activation, % at 8.5 µM; 330,000 tested, 0.11% active; recombinant procaspase-3 D3A, Ac-DEVD-pNA absorbance 405 nm;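 active means activation above the mean of all tested compounds plus 3 SD, cut at about 21% in these data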;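 further: 0% = DMSO alone and 100% = DMSO wells spiked with extra 5 µM PC-3 D3A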
# Target sequence (P42574 whole entry D9A/D28A/D175A): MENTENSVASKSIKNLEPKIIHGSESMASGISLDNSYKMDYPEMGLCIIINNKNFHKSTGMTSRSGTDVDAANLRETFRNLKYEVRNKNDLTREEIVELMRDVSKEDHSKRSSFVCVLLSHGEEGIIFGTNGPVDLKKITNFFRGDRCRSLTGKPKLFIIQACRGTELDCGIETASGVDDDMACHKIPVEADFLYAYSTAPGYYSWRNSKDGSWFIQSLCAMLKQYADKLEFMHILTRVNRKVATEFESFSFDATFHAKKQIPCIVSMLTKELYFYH
#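 material = Procaspase-3 D3A mutant | probe or stimulus = Ac-DEVD-pNA | compound = single dose, 8.5 µM nominal compound, 0.8% DMSO | timing = 1 h preincubation, 2 h reaction | measured by = 405 nm absorbance of p-nitroaniline, reads at 0 and 120 min | benchmarks = DMSO-only low control, 5 µM PC-3 D3A high control | repeats = singlicate, each compound tested once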
# TbMetRS inhib = blocks T. brucei methionyl-tRNA synthetase activity; purified T. brucei MetRS, ATP depletion, Kinase-Glo luminescence; inhibition, % at 11.9 µM; 360,000 tested, 0.4% active; AID 624268;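 active means inhibition above a per-plate cutoff of the control wells' mean inhibition plus 3 SD, cut at about 5.5% in these data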;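 further: 0% = DMSO wells median and 100% = median of wells with control inhibitor compound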
#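 Material: T. brucei methionyl-tRNA synthetase, purified; reagent: substrates ATP, L-methionine and bulk Escherichia coli tRNA; dosing: 11.9 µM single point; timing: 15 min plus 2 h at 25 °C; detection: luminescence of leftover ATP; evaluation: % inhibition; control set: DMSO-only wells as low control; replicates: singlicate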
# bovine MsrA act = activators of bovine methionine sulfoxide reductase A; activation, % at 10.6 µM; 360,000 tested, 0.3% active; purified bovine MsrA, absorbance read-out; in the data active means activation above about 7.5%;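 further: 0% = vehicle and 100% = reference activator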
# MsrA inhibitor = inhibitors of bovine MsrA; purified bovine MsrA, absorbance read-out; AID 651718; 360,000 tested, 0.75% active; inhibition, % at 15.5 µM; in the data active means inhibition above about 4.5%;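 further: 0% = vehicle wells with enzyme and 100% = reference inhibitor wells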
# proCasp7 act = counter-screen for procaspase-3 activators: activators of human procaspase-7; 330,000 tested, 0.093% active; recombinant procaspase-7, Ac-DEVD-pNA absorbance 405 nm; D23A/D198A/D206A triple mutant, cannot self-cleave; scale: DMSO 0, 5 µM enzyme 100; activation, % at 8.5 µM;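 active means percent activation above the screen-wide mean plus 3 SD, cut at about 25% in these data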
# Target sequence (P55210 whole entry D23A/D198A/D206A): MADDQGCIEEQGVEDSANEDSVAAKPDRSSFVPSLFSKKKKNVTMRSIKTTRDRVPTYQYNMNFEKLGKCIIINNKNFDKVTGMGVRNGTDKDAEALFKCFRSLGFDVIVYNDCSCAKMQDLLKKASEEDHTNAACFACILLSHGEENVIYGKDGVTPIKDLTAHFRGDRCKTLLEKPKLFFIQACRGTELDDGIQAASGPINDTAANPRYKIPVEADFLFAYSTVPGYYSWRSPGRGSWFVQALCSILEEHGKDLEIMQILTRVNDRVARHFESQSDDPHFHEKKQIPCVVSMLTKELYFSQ
#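 Assay system: Uncleavable procaspase-7 mutant enzyme / Input: 2 µM procaspase-7 mutant as dispensed / Dosing: single nominal 8.5 µM compound dose, 0.8% DMSO final / Timing: 1 h enzyme–compound preincubation and 2 h substrate reaction, both 25 °C / Detection: p-Nitroaniline absorbance at 405 nm, read at 0 and 120 min / Replication: singlicate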
# TbMetRS confirm = confirmation of Trypanosoma brucei MetRS inhibitors | shares compounds with TbMetRS inhib | T. brucei MetRS enzyme, luminescence (ATP depletion) | inhibition, % at 11.9 µM | 1,400 tested, 93% active; in the data active means inhibition above about 7%
# Jurkat tox = Jurkat T cell cytotoxicity for MetRS hits | shares compounds with TbMetRS inhib | Jurkat cells viability, ATP luminescence | inhibition, % at 8.3 µM | 1,400 tested, 12% active; in the data active means inhibition above about 15%;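 further: 0% = vehicle and 100% = reference inhibitor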
# Tb MetRS inh FP = orthogonal test for Trypanosoma brucei MetRS inhibitors; AID 651607; inhibition, % at 11.9 µM; purified T. brucei MetRS, fluorescence polarization; 1,400 tested, 44% active; shares compounds with TbMetRS inhib; in the data active means inhibition above about 17%;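 further: 0% = vehicle wells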
# Starred values were filed as active, the others as inactive; · = no result shown.
SMILES,procasp3 activ,TbMetRS inhib,bovine MsrA act,MsrA inhibitor,proCasp7 act,TbMetRS confirm,Jurkat tox,Tb MetRS inh FP
COc1ccc(OC)c(-n2c(SCC(N)=O)nnc2-c2c[nH]c3ccccc23)c1,9,9.7*,-5,-1,0,20*,6,10
N#Cc1c(N)n(C2OC(CO)C(O)C2O)c2ncnc(N)c12 (centres undefined),·,7.8*,-2,-1,·,30*,97*,10
COC(=O)c1cccc(NC(=O)Cn2nnc3ccccc32)c1,3,14*,-1,-1,1,27*,-1,15
Nc1[nH]c(C(=O)c2ccc(Br)cc2)c(-c2ccc(Br)cc2)c1C(=O)NCc1cccc2ccccc12,·,·,·,1,·,·,·,·
NS(=O)(=O)c1ccc(NC(=O)c2c(F)cccc2Cl)cc1,-3,7.9*,-1,-1,8,4,-4,1
O=C(OC1CCOC1=O)C1CCN(S(=O)(=O)c2ccc(Cl)c(C(F)(F)F)c2)CC1 (centres undefined),2,0,-8,0,2,·,·,·
Brc1ccc(-c2nnc3sc(CNCc4ccc5c(c4)OCO5)cn23)cc1,-4,33*,-8,0,12,48*,2,25*
CC(=O)c1cccc(-c2ccnc3c2CC(C(=O)Nc2ccc(Cl)cc2)O3)c1 (centres undefined),·,19*,0,1,·,46*,21*,22*
Cc1nc(SCC(=O)NC(C)(C#N)C2CC2)c2c(-c3cccs3)csc2n1 (centres undefined),-4,1,-1,-1,5,·,·,·
Cc1nonc1NC(=O)CSc1nc2ccccc2[nH]1,-1,0,-14,1,10,·,·,·
Cc1[nH]c2ccccc2c1/C=N/Nc1nc2ccccc2[nH]1,-5,8.3*,-6,3,-11,29*,9,30*
O=C(C(=O)N1CCC(CNS(=O)(=O)c2ccc3ccccc3c2)CC1)c1cc2ccccc2o1,·,·,·,1,·,·,·,·
CS(=O)(=O)n1nc(-c2ccc(Cl)cc2)nc1SCc1ccccc1,11,6.7*,-2,0,8,4,4,7
O=c1oc2ccccc2c2[nH]ccc12,4,-1,-8,1,10,·,·,·
CCOC(=O)/C(C#N)=C1/C=Nc2ccccc2N1,-10,0,0,2,-17,·,·,·
CCCCCCCCNc1ncnc2ccccc12,-3,11*,-2,·,3,25*,46*,8
CCN1C(=O)C(CC(=O)Nc2ccc(OC)cc2)N(CCc2ccc(OC)cc2)C1=S (centres undefined),2,36*,-8,1,-10,51*,3,34*
CCOC(=O)Cc1nnc(NC(=O)Nc2ccccc2)s1,9,16*,0,0,8,23*,8,15
COc1ccccc1Nc1nc2ccc(C)cc2cc1C#N,16,-1,-11,0,6,·,·,·
Cc1c(CC(=O)O)c(=O)oc2cc3c(cc12)CCC(C)(C)O3,-2,-1,-8,2,-8,·,·,·
O=C(C(=O)N1CCN(C(=O)Cc2ccccc2)CC1)c1cccc(C(F)(F)F)c1,·,·,·,0,·,·,·,·
O=C(Nc1ccc(F)cc1)Nc1ccc(N2CCCC2)c(S(=O)(=O)Nc2ccccc2Cl)c1,3,11*,-7,1,1,27*,67*,44*
c1ccc2c(c1)OCc1nccn1-2,·,·,·,-1,·,·,·,·
C(=CCSc1ccccn1)CSc1ccccn1,·,·,·,-1,·,·,·,·
COc1ccc(NC(=O)Nc2cccc3c2O[C@H](CN(C)S(=O)(=O)c2cccs2)[C@@H](C)CN([C@H](C)CO)C3=O)cc1,5,0,-1,-1,6,·,·,·
SMILES,procasp3 activ,TbMetRS inhib,bovine MsrA act,MsrA inhibitor,proCasp7 act,TbMetRS confirm,Jurkat tox,Tb MetRS inh FP
Cc1ccc(/C=N/Nc2cc(C)nc(NCc3ccccc3)n2)cc1,-8,-1,3,1,-2,·,·,·
NS(=O)(=O)c1ccc(NC(=S)NCc2cccc(Cl)c2)cc1,9,17*,1,-1,-1,36*,29*,12
Cc1ccc2c(c1)CCCN2CC(=O)Nc1cccc(S(=O)(=O)N2CCCC2)c1,-16,0,-4,1,-8,·,·,·
COc1cc(/C=N/NC(=O)c2cccs2)ccc1O,1,0,-9,1,-3,·,·,·
C=CC[C@]12C[C@@]3(O[C@H](C4CCCCC4)N=C3C[C@H](c3ccc(OC)cc3)[C@H]1C)N(Cc1ccncc1)C2=O,·,·,·,-1,·,·,·,·
O=C(Nc1ccccc1)c1ccc(=O)n(Cc2ccc(F)c(F)c2)c1,-2,9.6*,-2,1,-3,18*,3,6
O=S1(=O)CCSC[C@@H](CNCc2ccco2)N1,·,·,·,2,·,·,·,·
CCc1n[nH]c2c1/C(=N\O)CC(C)(C)C2,-1,-1,-10,1,8,·,·,·
C[C@@H]1CN([C@@H](C)CO)C(=O)CCCn2cc(nn2)CO[C@H]1CN(C)C(=O)C1CCCCC1,·,·,·,-1,·,·,·,·
C[C@H](NC(=O)CCCOc1ccc(Cl)cc1Cl)c1nnc2ccccn12,2,7.4*,-4,1,1,16*,1,6
O=C(Nc1ccc(C(=O)O)cc1)/C(=C\c1ccccc1)NC(=O)c1ccco1,-7,0,-2,0,11,·,·,·
Fc1ccc2cc(C3=CCCCC3)ncc2c1,·,·,·,0,·,·,·,·
Cc1[nH]c2ccccc2c1C(=O)C(=O)N1CCN(c2ccccc2Cl)CC1,4,9.0*,-4,1,-1,28*,-4,15
N/C(=N\OC(=O)/C=C/c1ccccc1)c1ccccn1,-2,0,-4,0,3,·,·,·
Clc1ccc(/C(Cc2nc3ccccc3[nH]2)=N\Nc2ccccc2)cc1,0,8.6*,-2,0,5,32*,4,17*
C=CC(=O)Nc1cccc(Oc2ncnc3[nH]cc(-c4cnc5ccccc5c4)c23)c1,5,8.6*,-7,-1,0,30*,6,21*

# High-throughput results as filed in PubChem.
